Results reported in ChEMBL document CHEMBL2029228, “Antimalarial activity of 9a-N substituted 15-membered azalides with improved in vitro and in vivo activity over azithromycin” (J Med Chem, 2012).
pIC50: −log10 of the molar value. Active and inactive are the calls of the source. The rule behind the calls is not given here.

What was measured:
[1] = Oral bioavailability in CD1 mouse at 25 mg/kg; type: ADME, organism-based; details: in vivo
In short: (§1)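 Male CD-1 mice (N = 3 per route) dosed IV at 5 mg/kg or orally at 25 mg/kg while fasted, mostly in saline (2.5 mg/mL). Tail-vein blood taken up to 24 h, cardiac puncture at 30 h. Samples hemolyzed, protein-precipitated with acetonitrile plus internal standard, analysed by positive ESI LC-MS/MS.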

Plasmodium berghei [2] = experiment: Antimalarial activity against Plasmodium berghei KBG173 infected in mouse assessed as increase in mouse survival time at 5 mg/kg, iv BID administered on day 3, 4 and 5 post infection relative to azithromycin; type: functional
In short: (§2)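 Male mice (24−30 g) inoculated intraperitoneally with 5 × 10⁶ P. berghei KBG-173-infected erythrocytes; parasitemia 1.0–3.7% by day 3. IV dosing twice daily on days 3, 4 and 5 post-infection. Read-out is the survival time of the last animal alive. Mice blood-smear negative on day 31 counted as cured; mice losing ≥20% body weight sacrificed.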

[3] = Fraction unbound in CD1 mouse plasma at 5 mg/kg, iv; type: ADME, organism-based; design: dose 5 mg/kg, route intravenous
In short: (§3)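 Fraction unbound measured in mouse plasma by ultrafiltration at 1 μg/mL. Unbound clearance = blood clearance/fu, assuming blood/plasma ratio of 1. Blood clearance comes from male CD-1 mice dosed IV at 5 mg/kg, with tail-vein sampling up to 24 h and LC-MS/MS analysis.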

[4] = (§4) Half life in CD1 mouse at 5 mg/kg, iv; type: ADME, organism-based; design: dose 5 mg/kg, route intravenous; details: CD1, mouse, in vivo; in short: as §1
HepG2 = experiment: Cytotoxicity against human HepG2 cells after 24 hrs by MTS assay; type: cell-based; details: HepG2, 24 h
In short: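 HepG2 cells kept in RPMI 1640 with 10% FBS plus antibiotics at 37 °C, 5% CO₂. 50 000 cells per well exposed to 10 two-fold serial dilutions for 24 h. MTS reagent then added for 2 h more, absorbance read at 490 nm, IC50 derived.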

Liver microsomes [5] = experiment: Intrinsic clearance in rat liver microsomes assessed per gram of liver at 1 uM after 60 mins at pH 7.4 by LC-MS/MS analysis; type: ADME, Microsome; details: pH 7.4, 1 h
In short: (§5)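 Liver microsomes (0.5 mg protein/mL) in 50 mM potassium phosphate pH 7.4 with 1.0 μM compound at 37 °C for 60 min. Reaction started with NADP/glucose-6-phosphate/MgCl₂/G6PDH cofactor mix; solvent 1% final. LC-MS/MS read-out. CLi from first-order elimination constant by nonlinear regression, corrected for incubation volume, assuming 52.5 mg microsomal protein/g liver.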

Plasmodium falciparum = experiment: Antimalarial activity against mefloquine-resistant Plasmodium falciparum TM91C235 assessed as [3H]hypoxanthine incorporation after 48 hrs; type: functional, organism-based
In short: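 Tritiated hypoxanthine incorporation assay (Desjardins method, Milhous modification) with 48 h drug exposure. Uses P. falciparum clone TM91C235 (Southeast Asian, mefloquine-resistant). Compounds 2-fold diluted over 11 concentrations. IC50 derived by nonlinear logistic dose-response fitting, averaged where multiple runs were done.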

[6] = Plasma protein binding in mouse at 1 ug/ml after 30 mins; type: ADME, cell-free; details: read-out: PPB (converted)
In short: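 Ultrafiltration on mouse plasma preincubated 15 min at 37 °C, compound spiked to 1 μg/mL final. Aliquots taken at 0 and 15 min, remainder spun through a 10 kDa filter for 30 min at 37 °C, 2850 g. Filtrate deproteinized and analysed by LC-MS/MS.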

Mus musculus [7] = experiment: Unbound clearance in CD1 mouse at 5 mg/kg, iv; type: ADME, organism-based; design: dose 5 mg/kg, route intravenous; details: in vivo; in short: as §3
[8] = Clearance at steady state in CD1 mouse at 5 mg/kg, iv; type: ADME, organism-based; design: dose 5 mg/kg, route intravenous; details: in vivo, read-out: CLss; in short: as §1
[9] = Volume of distribution at steady state in CD1 mouse at 5 mg/kg, iv; type: ADME, organism-based; design: dose 5 mg/kg, route intravenous; details: in vivo, read-out: Vdss; in short: as §1
Liver = experiment: Intrinsic clearance in mouse liver microsomes assessed per gram of liver at 1 uM after 60 mins at pH 7.4 by LC-MS/MS analysis; type: ADME, Microsome; details: pH 7.4, 1 h; in short: as §5
Liver microsomes [10] = experiment: Intrinsic clearance in human liver microsomes assessed per gram of liver at 1 uM after 60 mins at pH 7.4 by LC-MS/MS analysis; type: ADME, Microsome; details: pH 7.4, 1 h; in short: as §5
Plasmodium berghei [11] = experiment: Antimalarial activity against Plasmodium berghei KBG173 infected in mouse assessed as cured mouse at 5 mg/kg, iv BID administered on day 3, 4 and 5 post infection measured up to day 31; type: functional, organism-based; design: dose 5 mg/kg
In short: (§6)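 Male mice (24–30 g) inoculated intraperitoneally with 5 × 10⁶ P. berghei KBG-173-infected erythrocytes; parasitemia about 1.0–3.7% by day 3. Dosing twice daily on days 3–5 postinfection. Blood smears negative on day 31 counted as cured, scored as cured/total mice (5 per dose). Mice losing ≥20% body weight sacrificed.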

Mus musculus [12] = experiment: as §4; type: ADME, organism-based; design: dose 5 mg/kg, route intravenous; details: mouse, in vivo; in short: as §1
Plasmodium berghei [13] = experiment: Antimalarial activity against Plasmodium berghei KBG173 infected in mouse assessed as decrease in parasitemia at 10 mg/kg, iv BID administered on day 3, 4 and 5 post infection measured on day 31 relative to control; type: functional, organism-based; design: dose 10 mg/kg; in short: as §6
Plasmodium berghei [14] = experiment: Antimalarial activity against Plasmodium berghei KBG173 infected in mouse assessed as cured mouse at 15 mg/kg, iv BID administered on day 3, 4 and 5 post infection measured up to day 31; type: functional, organism-based; design: dose 15 mg/kg; in short: as §6
Plasmodium berghei [15] = experiment: Antimalarial activity against Plasmodium berghei KBG173 infected in mouse assessed as mouse survival time at 15 mg/kg, iv BID administered on day 3, 4 and 5 post infection; type: functional; in short: as §2
Plasmodium berghei [16] = experiment: Antimalarial activity against Plasmodium berghei KBG173 infected in mouse assessed as mouse survival time at 5 mg/kg, iv BID administered on day 3, 4 and 5 post infection; type: functional; in short: as §2
Plasmodium berghei [17] = experiment: Antimalarial activity against Plasmodium berghei KBG173 infected in mouse assessed as decrease in parasitemia at 10 mg/kg, ip BID administered on day 3, 4 and 5 post infection measured on day 31 relative to control; type: functional, organism-based; design: dose 10 mg/kg; in short: as §6
Plasmodium berghei [18] = experiment: Antimalarial activity against Plasmodium berghei KBG173 infected in mouse assessed as decrease in parasitemia at 20 mg/kg, ip BID administered on day 3, 4 and 5 post infection measured on day 31 relative to control; type: functional, organism-based; design: dose 20 mg/kg; in short: as §6
Plasmodium berghei [19] = experiment: Antimalarial activity against Plasmodium berghei KBG173 infected in mouse assessed as decrease in parasitemia at 15 mg/kg, iv BID administered on day 3, 4 and 5 post infection measured on day 31 relative to control; type: functional, organism-based; design: dose 15 mg/kg; in short: as §6
Plasmodium berghei [20] = experiment: Antimalarial activity against Plasmodium berghei KBG173 infected in mouse assessed as decrease in parasitemia at 20 mg/kg, iv BID administered on day 3, 4 and 5 post infection measured on day 31 relative to control; type: functional, organism-based; design: dose 20 mg/kg; in short: as §6
[21] = Aqueous solubility of the compound; type: physicochemical; details: buffer

| Compound | bioavailability [1] | Survival (Plasmodium berghei [2]) | fraction unbound [3] | half-life [4] | pIC50 (HepG2) | pIC50 (Plasmodium falciparum) | fraction unbound at 0.5 h, 1 ug/ml [6] | CL free (Mus musculus [7]) | clearance [8] | Vd [9] | CLint (Liver microsomes [10]) | Activity (Plasmodium berghei [11]) | also measured |
| --- | --- | --- | --- | --- | --- | --- | --- | --- | --- | --- | --- | --- | --- |
| CC[C@H]1OC(=O)[C@H](C)[C@@H](O[C@H]2C[C@@](C)(OC)[C@@H](O)[C@H](C)O2)[C@H](C)[C@@H](O[C@@H]2O[C@H](C)C[C@H](N(C)C)[C@H]2O)[C@](C)(O)C[C@@H](C)CN(CCCNCc2ccnc3ccccc23)[C@H](C)[C@@H](O)[C@]1(C)O | 19.5% | 3 days | 0.57 | 8.7 h | < 4.30 | 6.78 | 0.57 | 18 mL/min/kg | 10.2 mL/min/kg | 4.9 L/kg | < 0.6 mL/min/g |  | CLint (Liver microsomes [5]): < 0.6 mL/min/g; CLint (Liver): < 0.6 mL/min/g |
| CC[C@H]1OC(=O)[C@H](C)[C@@H](O[C@H]2C[C@@](C)(OC)[C@@H](O)[C@H](C)O2)[C@H](C)[C@@H](O[C@@H]2O[C@H](C)C[C@H](N(C)C)[C@H]2O)[C@](C)(O)C[C@@H](C)CN(CCC(=O)N[C@H](C)c2cccc3ccccc23)[C@H](C)[C@@H](O)[C@]1(C)O | 23.6% | -9 days | 0.13 | 16.5 h | < 4.52 | 7.02 | 0.13 | 81 mL/min/kg | 10.5 mL/min/kg | 7.8 L/kg | 1.8 mL/min/g |  |  |
| CC[C@H]1OC(=O)[C@H](C)[C@@H](O[C@H]2C[C@@](C)(OC)[C@@H](O)[C@H](C)O2)[C@H](C)[C@@H](O[C@@H]2O[C@H](C)C[C@H](N(C)C)[C@H]2O)[C@](C)(O)C[C@@H](C)CN(C)[C@H](C)[C@@H](O)[C@]1(C)O [AZITHROMYCIN] | 72% |  | 0.69 |  | < 4.30 |  |  | 23.2 mL/min/kg | 16 mL/min/kg | 8.8 L/kg |  | inactive | t1/2 (Mus musculus [12]): 8.3 h; Activity (Plasmodium berghei [13]): inactive; Activity (Plasmodium berghei [14]): inactive; Survival (Plasmodium berghei [15]): 19 days; Survival (Plasmodium berghei [16]): 17 days |
| CC[C@H]1OC(=O)[C@H](C)[C@@H](O[C@H]2C[C@@](C)(OC)[C@@H](O)[C@H](C)O2)[C@H](C)[C@@H](O[C@@H]2O[C@H](C)C[C@H](N(C)C)[C@H]2O)[C@](C)(O)C[C@@H](C)CN(CCCNc2ccnc3cc(Cl)ccc23)[C@H](C)[C@@H](O)[C@]1(C)O |  |  |  |  |  |  |  |  |  |  |  | inactive | Activity (Plasmodium berghei [17]): inactive; Activity (Plasmodium berghei [18]): Active; Activity (Plasmodium berghei [19]): Active; Activity (Plasmodium berghei [20]): Active |
| CC(=O)O.CC[C@H]1OC(=O)[C@H](C)[C@@H](O[C@H]2C[C@@](C)(OC)[C@@H](O)[C@H](C)O2)[C@H](C)[C@@H](O[C@@H]2O[C@H](C)C[C@H](N(C)C)[C@H]2O)[C@](C)(O)C[C@@H](C)CN(CCCNC(=O)CCc2ccccc2)[C@H](C)[C@@H](O)[C@]1(C)O |  |  |  |  |  |  |  |  |  |  |  |  | solubility [21]: >= 10 mg kg-1 |
